# The list is not random: actives were taken first. Their share in the collection is about 4.8%.
# PTK2B oligo ant = antagonists of human Pyk2 oligomerization | actives 0.83% (n = 99,000) | Q14289 | Q293 cells, Pyk2 FERM NanoBiT luminescence; stronger effect = lower value | z-score (the deposit names both 25 µM and 10 µM) | AID 1347419;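 active = Z-score of -3 or lower, scaled per plate to the spread of control and sample wells; inactive = z-score above -3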;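 note: negative z-score means lost luminescence so less FERM oligomerization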
# RORA act = activators of human nuclear receptor RORA. actives 1.5% (n = 65,000). P35398. activation, % at 10 µM. AID 560. CHO-K1 Gal4-RORA LBD luciferase reporter, luminescence; percent increase over mock-subtracted basal signal;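 active = activation above the mean of all tested compounds plus 3 SD, cut at about 49% in these data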
# Target sequence (P35398 whole entry, looked up, the tested form may be a part): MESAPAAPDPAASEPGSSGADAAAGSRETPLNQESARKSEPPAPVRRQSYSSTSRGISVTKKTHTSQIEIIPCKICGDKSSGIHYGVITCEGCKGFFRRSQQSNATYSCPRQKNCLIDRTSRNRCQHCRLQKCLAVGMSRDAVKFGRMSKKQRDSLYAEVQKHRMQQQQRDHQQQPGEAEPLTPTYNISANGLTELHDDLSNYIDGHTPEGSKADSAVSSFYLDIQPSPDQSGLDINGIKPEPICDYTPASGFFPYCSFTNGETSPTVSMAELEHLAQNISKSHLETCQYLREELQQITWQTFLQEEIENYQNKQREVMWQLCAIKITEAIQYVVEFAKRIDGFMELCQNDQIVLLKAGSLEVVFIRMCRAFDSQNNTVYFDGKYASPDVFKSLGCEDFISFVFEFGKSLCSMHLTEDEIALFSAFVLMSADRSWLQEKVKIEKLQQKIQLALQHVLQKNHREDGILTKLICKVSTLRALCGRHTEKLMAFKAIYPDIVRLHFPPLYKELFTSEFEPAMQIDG
# ERa SRC1 pot = ER-alpha (human) coactivator binding potentiation. P03372. TR-FRET ERalpha-LBD/SRC-Cy5 coactivator binding, 2 h; 100 = basal binding, no effect. coactivator binding (% of control), % at 25.6 µM. actives 1.3% (n = 86,000). AID 639; in the data active = activity above about 200%;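 note: binding measured in presence of low estradiol as agonist stimulus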
# ERa coact inh = blocks coactivator binding to human estrogen receptor alpha; P03372; inhibition, % at 25.6 µM; TR-FRET ER-alpha LBD / SRC-1 peptide, estradiol-bound; actives 1.7% (n = 86,000); in the data active = inhibition above about 50%
# SF1 activator = activates the human nuclear receptor SF-1; Q13285; CHO-K1 Gal4-SF-1 LBD luciferase reporter; % increase over DMSO SF-1-specific signal; activation, % at 10 µM; actives 1.9% (n = 65,000);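 active = activation above the mean activation of all tested compounds plus 3 SD, cut at about 50% in these data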
#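 material = CHO-K1 cells with Gal4–hSF-1 LBD chimera plus Gal4-driven luciferase | compound = 10 µM single point, 1% DMSO | incubation = 20 h compound exposure at 37 °C after 1 h cell settling | measured by = SteadyLite luciferase luminescence | evaluation = percent activation relative to DMSO median and mock-transfected background | control set = DMSO negative control and −SF1 background wells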
# ERb coact inh = ER-beta (human) coactivator binding inhibition | Q92731 | TR-FRET ER-beta LBD / SRC1-Cy5 peptide binding; receptor agonist-loaded with 1 µM estradiol | inhibition, % at 25.6 µM | actives 1.3% (n = 86,000) | AID 633;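 active = compounds whose percent inhibition of the receptor-coactivator binding signal exceeds about 50% in the single-dose screen, limit read from the data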
# A number is an active result; - = inactive; . = no result shown; [ ] = another dose, or the depositor's remark.
SMILES,PTK2B oligo ant,RORA act,ERa SRC1 pot,ERa coact inh,SF1 activator,ERb coact inh
O=C(c1cc(C2CC2)nc2ccccc12)N1N=C(C(F)F)CC1(O)C(F)F (configuration not stated),-,.,-,-,.,-
COc1ccc(OC)c(NC(=O)CSc2nc(C)cs2)c1,-,-,.,.,-,.
CCN(CC)c1ccc(/C=c2/sc3nnc(-c4ccccc4C)n3c2=O)cc1,-,.,413[fluorescence artefact?],-,.,-
CCCCc1nnc(NC(=O)C(C)Sc2nc(C)cc(=O)[nH]2)s1 (configuration not stated),-,.,-,-,.,-
O=C(Nc1nc(-c2nc3ccccc3s2)cs1)C1COc2ccccc2O1 (configuration not stated),.,-,-,68,55,-
Cn1c(Oc2ccccc2NCc2cc(Br)ccc2O)cc(=O)n(C)c1=O,-3.1,-,-,-,-,-
Cc1cnnn1-c1ccc(C(=O)CCl)cc1,-,.,-,-,.,-
Cc1cc(SCC(=O)Nc2ccccc2)nc(C)n1,-,-,-,72[fluorescence artefact?],-,-
CC(C)(C)c1ccc(C(=O)OCCNC(=O)c2c(Cl)nc3ccccn23)cc1,-3.2,.,-,-,.,-
Cc1ccc2nc(NCc3ccccc3)[nH]c2c1,-,-,-,-,67.5,-
Cc1ccc(CNC(=O)C2CCCN(c3nc4ccccc4o3)C2)cc1 (configuration not stated),.,-,-,-,-,-
CCCCN(CCCC)S(=O)(=O)c1ccc(NC(=O)c2cccs2)cc1,-3.2,.,-,-,.,-
O=C(Cc1cccs1)N(Cc1cccs1)C1(C(=O)NC2CCCCC2)CCCCC1,-4.5,.,-,-,.,-
C=CCn1c(SCc2cc(=O)n3ccsc3n2)nnc1C1CCCCC1,-,-,-,82[fluorescence artefact?],-,55[fluorescence artefact?]
CCOC(=O)CNC(=O)CSc1ncnc2c1cnn2Cc1ccccc1,-,-,-,-,-,-
COc1ccccc1CCNC(=O)c1ccoc1C,-,-,-,-,-,-
COC(=O)c1ccccc1NC(=O)CN(c1ccc(OC)cc1)S(C)(=O)=O,-,.,-,-,.,-
O=C(Nc1ccc2c(c1)CCC2)C1CCN(c2ncccn2)CC1,-,-,-,-,-,-
COC(=O)c1ccc(NC(=O)CN(c2ccc(OC)cc2)S(C)(=O)=O)cc1,-,66,-,-,75,-
Cc1ccc(-c2noc(CNCCCN(C)C)n2)cc1,-,-,-,-,-,-
Cc1ccc2[nH]c3c(=O)n(CCC4=CCCCC4)cnc3c2c1,.,.,335[fluorescence artefact?],-,.,-
Cc1ccc2nc(NC(=O)CSc3ncnc4c3oc3ccccc34)sc2c1,.,.,-,-,.,-
CCN(CC)S(=O)(=O)c1ccc(Oc2ccccc2)cc1,-,.,-,-,.,-
Cc1cc(NC(=O)c2ccco2)ncc1NC(=O)Cc1ccccc1,-,57,-,-,-,-
COc1ccc(-c2nnc(SCC(=O)c3cccs3)o2)cc1,-,50,-,-,-,-
SMILES,PTK2B oligo ant,RORA act,ERa SRC1 pot,ERa coact inh,SF1 activator,ERb coact inh
CCOc1ccc(N(CC(=O)Nc2ccc(C)cc2)S(=O)(=O)c2c(C)noc2C)cc1,.,-,-,-,-,-
CN(C)CCCNC(=O)C1CCNCC1,-,-,-,-,-,-
COC(=O)c1ccc(CSc2nc3c(cnn3-c3ccc(F)cc3)c(=O)[nH]2)o1,-,-,517,-,-,-
Cc1ccc(Cn2ncc(Cl)c(Cl)c2=O)cc1,-,.,.,.,.,.
CC(C)CN(C(=O)c1nn(C)c(=O)c2ccccc12)c1nc2ccccc2s1,-,.,-,-,.,-
CCOC(=O)n1c(=O)n(Cc2c(Cl)cccc2Cl)c2ccccc21,-,.,.,.,.,.
S=c1[nH]nc(-c2ccc3ccccc3n2)o1,-,-,471[fluorescence artefact?],-,-,-
O=C(Nc1ccc(C2CCCCC2)cc1)C1CCN(c2ncccn2)CC1,-,-,234[fluorescence artefact?],55,-,-
Cc1ccc(Nc2c(-c3ccc(C)o3)nc3cnccn23)cc1,.,.,-,-,.,-
Cc1ccc(C2C3=C(CC(C)(C)CC3=O)N(CCN3CCOCC3)C3=C2C(=O)CC(C)(C)C3)cc1,-,-,-,-,-,-
COc1cccc(NC(=O)Cn2c(=O)n(CC3CCCO3)c(=O)c3ccccc32)c1 (configuration not stated),-,.,-,-,.,-
Cc1ccc(/C=c2\sc3nc(-c4ccco4)nn3c2=O)o1,-,-,-,70,-,64[fluorescence artefact?]
COc1ccc(-c2noc(Cc3ccccc3OC)n2)cc1,-,-,-,-,-,-
COc1ccc(CCn2c(-c3ccco3)nc3nc4ccccc4nc32)cc1,-,-,-,-,-,-
COc1cccc(C(c2nnnn2Cc2ccccc2)N2CCN(C(=O)c3ccco3)CC2)c1OC (configuration not stated),-,-,-,-,-,-
Cc1csc2nc(CCNS(=O)(=O)c3ccc4c(c3)OCCO4)cn12,.,-,-,54,-,-
CCSc1cnn(-c2ccccc2)c(=O)c1SCC,-,.,-,-,.,-
CCc1sc(C(=O)Nc2ccsc2C(=O)OC)cc1Br,-,-,237,-,-,-
Cn1ncc2c(Nc3ccccc3Br)ncnc21,-,-,-,-,-,-
O=C(Nc1ccc2c(c1)ncn2-c1ccccc1)c1ccco1,-,52,-,-,-,-
COc1cccc(C(c2nnnn2Cc2ccco2)N2CCN(c3cccc(C)c3C)CC2)c1OC (configuration not stated),-3.88,-,-,-,-,-
Nc1nonc1-c1nc2ccccc2n1CC(=O)N/N=C\c1ccc(-c2ccc(Cl)cc2)o1,-,.,.,.,.,.
O=C(Nc1cccc2c1[nH]c1ccccc12)C(F)(F)F,-,.,-,-,.,-
Cc1c(C(=O)NCCC2=CCCCC2)cccc1[N+](=O)[O-],-,.,.,.,.,.
C#CCn1c(=NC(=O)c2cccs2)sc2cccc(OC)c21,.,79,.,.,76,.
SMILES,PTK2B oligo ant,RORA act,ERa SRC1 pot,ERa coact inh,SF1 activator,ERb coact inh
O=C1C(C=NCc2cccnc2)=C(O)c2ccccc21,-,53,-,-,-,-
COc1ccc(-c2nnc(SCC#N)o2)cc1,-,-,-,-,-,-
CCCCOCC1CN(c2ccccc2)C(=O)CS1 (configuration not stated),-,-,-,-,-,-
Cc1nc(NC(=O)c2ccccc2)sc1-c1csc(N)n1,-,81,-,-,-,-
COc1ccc(C(=O)OCCNC(=O)c2c(Cl)nc3ccccn23)cc1,-,-,-,-,-,-
Cc1csc2nc(CNS(=O)(=O)c3ccc4c(c3)OCCO4)cn12,.,-,-,-,-,-
O=C(Nc1ccccc1)N1CCOCC1,-,.,-,-,.,-
CCOC(=O)CSc1nc(Nc2ccc3c(c2)OCO3)c2ccccc2n1,-3,.,-,-,.,-

# Assay outcomes as filed in PubChem BioAssay.
